This is a sample that favours compounds with a hit; in the whole collection about 2.4% have one here.
E-sel inducer: E-selectin induction in HUVECs, primary screen, imaging, HUVEC, immunofluorescence imaging, single point; AID 686992, 2013; activation, % at 7.58 µM; normalized: neutral wells 0, TNF-alpha wells 100; 0.37% of 260,000 active;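 active means mean E-selectin-positive cell signal at least 10% of the positive control, reached in at least 60% of replicates, without over 20% cell loss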
Target sequence (P16581 whole entry, looked up): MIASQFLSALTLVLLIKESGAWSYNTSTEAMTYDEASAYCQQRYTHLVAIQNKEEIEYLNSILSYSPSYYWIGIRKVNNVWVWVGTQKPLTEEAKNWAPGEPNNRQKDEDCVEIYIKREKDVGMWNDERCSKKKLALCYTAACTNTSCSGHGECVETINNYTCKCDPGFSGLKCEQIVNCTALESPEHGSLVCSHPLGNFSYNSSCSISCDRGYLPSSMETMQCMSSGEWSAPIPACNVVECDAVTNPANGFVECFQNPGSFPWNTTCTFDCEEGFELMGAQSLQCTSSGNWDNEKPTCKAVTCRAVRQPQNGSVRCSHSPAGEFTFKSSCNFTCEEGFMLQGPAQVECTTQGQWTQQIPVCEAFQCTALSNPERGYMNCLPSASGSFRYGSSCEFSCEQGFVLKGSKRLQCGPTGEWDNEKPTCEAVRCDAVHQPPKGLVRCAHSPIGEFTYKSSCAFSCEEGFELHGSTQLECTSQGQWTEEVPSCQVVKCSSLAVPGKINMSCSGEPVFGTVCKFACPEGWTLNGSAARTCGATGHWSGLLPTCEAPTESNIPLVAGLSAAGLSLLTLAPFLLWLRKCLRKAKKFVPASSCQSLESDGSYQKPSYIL
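Test system: HUVEC | Signal: Immunofluorescence imaging | Read-out: Percent E-selectin-positive cells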
rRNA inh HTS: reduced GFP signal of wild-type E. coli, primary screen, bacterial rRNA inhibitor project, GFP/RFP fluorescence, OD600, single point; E. coli WT GFP vs humanized-ribosome RFP mutants, 24 h; stronger effect = lower value; DMSO median 0, no signal -100; GFP signal change (wild-type ribosome), % (no concentration beside the values); 1.6% of 350,000 active;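 active means significant combined selectivity score with lowered wild-type GFP, culture density cut under 30%, mutant RFP and density less affected; inactive means any of these conditions unmet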
LGR2 antag: inhibitors of bursicon-induced LGR2 CRE-luciferase signal, primary screen, cell-based, HEK293, CRE-luciferase reporter, bursicon stimulation. Drosophila bursicon receptor LGR2 (rickets). bursicon-stimulated, 4 h. inhibition, % at 9.99 µM. 0.35% of 380,000 active;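 active means drop in luminescence signal, shown as inhibition above about 50% in the replicate tests, limit read from the data, passing the limit was not always enough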;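 further: agonist challenge used bursicon conditioned medium at about half maximal strength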
EWS-Fli block: EWS/Fli-driven NR0B1 reporter inhibitors, primary screen, A673 cells, NR0B1 luciferase, luminescence, MLPCN library | viability-normalised | inhibition, % at 12.6 µM | 0.67% of 350,000 active | AID 651661, 2012;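 active means mean inhibition of at least 50% after viability correction, with every replicate also passing that limit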;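 further: firefly luciferase signal divided by Alamar Blue viability fluorescence both relative to DMSO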
DNA binder FP: DNA binders by acridine orange displacement, dose response, counter-screen for EWS/Fli inhibitor project, biochemical, fluorescence polarization, cherry-pick. salmon sperm DNA acridine orange fluorescence polarization. AC35, µM (titrated, usually from 68 µM), for the others: at the highest dose activity change, negative = DNA binding. shares compounds with EWS-Fli block. 2% of 640 active;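 active means fitted curve reaches a 35% signal fall AC35 below twice the sample's top valid tested dose, actives reach about 48 µM in these data; inactive means the rest, including activity in the rising direction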;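 further: lower polarization ratio signals compound binding to DNA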
The depositor's hits bear a star; ? = inconclusive; nt = no result given; ! = not confirmed by another sample.

SMILES	E-sel inducer	rRNA inh HTS	LGR2 antag	EWS-Fli block	DNA binder FP
COc1ccc(C(=O)Nc2ccc3c(c2)C(=O)N(C)C[C@H](OC)[C@H](C)CN(C)[C@H](C)CO3)cc1	0	4	2	-2	nt
CC(C)c1ccc(OCc2cccc(C(=O)N/N=C/c3cccnc3)c2)cc1	nt	-16	45	80*	-4%
COc1cc(/C=C/C(=O)c2ccc3c(c2)OCO3)cc(OC)c1OC	nt	0	35	nt	nt
O=C(Nc1ccc(Br)cc1)c1ccc(F)c(S(=O)(=O)N2CCN(c3ccccn3)CC2)c1	nt	14	8	59*	-6%
CO[C@H]1CN(C)C(=O)c2cc(NC(=O)Nc3cccc(F)c3)ccc2OC[C@@H](C)N(C(=O)Nc2c(C)noc2C)C[C@@H]1C	0	1	-8	6	nt
Nc1ccc(-c2cc3ccccc3oc2=O)cc1	0	-3	3	79*	-11%
O=C1c2ccccc2CCC12N=NCC2c1ccc(Br)cc1 (stereo not given)	-1	nt	nt	nt	nt
C[C@@H]1CN([C@@H](C)CO)C(=O)c2cc(NS(=O)(=O)c3ccc(Cl)cc3)ccc2O[C@@H]1CN(C)Cc1ccc(C(=O)Nc2ccccc2N)cc1	7	-8	6	53*	-2%
COc1ccc(NCC(O)COc2ccc(C(C)(C)C)cc2)cc1 (stereo not given)	0	-30	-17	15	nt
CS(=O)(=O)c1ccc(C(=O)OCC(=O)NC(=O)C2COc3ccccc3O2)cc1[N+](=O)[O-] (stereo not given)	nt	nt	12	5	nt
C[C@@H]1CN([C@H](C)CO)C(=O)Cc2cc(NC(=O)Nc3ccc(C(F)(F)F)cc3)ccc2O[C@H]1CN(C)S(=O)(=O)c1cccs1	1	0	11	-5	nt
O=c1[nH]c(/C=C2\C=Nc3ccccc32)c(O)n1Cc1ccccc1F	-3	-9	10	63*	8%
C[C@H](CO)N1C[C@H](C)[C@@H](CN(C)CC2CCCCC2)OCCCC[C@H](C)Oc2ccc(NC(=O)Nc3cccc4ccccc34)cc2C1=O	2	-7	0	7	nt
Cc1ccc2c(=O)n3c(nc2c1)C(Cc1ccc(O)cc1)NC(=O)c1cc2ccccc2cc1-3 (stereo not given)	1	-7	3	53*	-8%
Cc1ccc(NC(=O)COC(=O)c2ccc3c(c2)OCO3)cc1S(=O)(=O)N1CCCCC1	nt	-11	12	72*	-5%
[N-]=[N+]=NCc1ccccc1C[C@@]1(C(=O)NCC(O)CO)N=C(c2ccc(OCCCO)cc2)O[C@@H]1c1ccccc1 (stereo not given in full)	nt	nt	nt	4	nt
CCCN(C)C[C@H]1Oc2ncc(-c3ccccc3)cc2C(=O)N([C@@H](C)CO)C[C@H]1C	nt	nt	nt	56*	-10%
COC(=O)C[C@@H]1CC[C@@H]2[C@H](COc3ccc(NC(=O)c4ccc(F)cc4)cc3C(=O)N2C)O1	0	0	8	57*	11%
COc1cc2c(OC(C)=O)c3c(c(-c4ccc5c(c4)OCO5)c2cc1OC)C(=O)OC3	nt	nt	nt	65*	-11%
CCN1C/C(=C/c2ccc(N3CCOCC3)cc2)C(=O)/C(=C/c2ccc(N3CCOCC3)cc2)C1	nt	-18	41	70*	15µM*
O=C(C1CC1)N1C[C@@H]2N[C@H](C1)C2c1ccc(/C=C/c2ccccc2)cc1 (stereo not given in full)	0	-4	3	53*!	5%
Cc1ccc(C(C(=O)NCc2ccco2)N(C(=O)CNC(=O)c2cccs2)c2c(C)cc(C)cc2C)cc1 (stereo not given)	nt	10	7	55*	8%
CN(C)C(=O)[C@@H]1[C@@H](CO)[C@@H]2Cn3c(cccc3=O)[C@@H]2N1CC1CCCCC1	0	2	-7	nt	nt
O=C(NCCc1ccccc1)c1ccccc1NC(=O)C1CCCO1 (stereo not given)	nt	7	-45	71*	-15%
Cc1cccc(-c2n[nH]c(S(C)(=O)=O)c2C#N)c1	9	-16	-5	-16	nt
SMILES	E-sel inducer	rRNA inh HTS	LGR2 antag	EWS-Fli block	DNA binder FP
N#CC1C=Cc2c(ccc3ccccc23)N1C(=O)c1ccccc1 (stereo not given)	2	-5	-60	66*	-3%
Cc1cccc(NC(=O)CCc2nc3sc4c(c3c(=O)[nH]2)CCCC4)c1	nt	8	2	4	nt
CC(C)(C)C(=O)Nc1ccc(Sc2ccc([N+](=O)[O-])cc2)cc1	nt	1	23	12	nt
CCN1CCN(c2ncnc3c2cnn3-c2ccccc2)CC1	0	-1	-47	-87	nt
O=C(Cn1ncc2c1-c1ccccc1OC2)N1CCc2ccccc21	1	-3	23	-4	nt
C(=Cc1nc2ccccc2o1)c1ccc2c(c1)OCO2	0	6	81*	69*	3%
CCOC(=O)Cn1c(=O)oc2ccc(C)cc21	0	7	-10	7	nt
CCCCOc1ccc(NC(=O)C(=O)NCCCn2ccnc2)cc1	nt	9	5	78*	-7%
COc1ccc2c3c([nH]c2c1)[C@@H](CO)N(S(C)(=O)=O)CC31CCN(C(=O)c2cccnc2)CC1	0	0	-35	-2	nt
Cc1ccccc1N=Nc1c(O)n(C)c2ccccc12	nt	17	-2	60*	-17%
C[C@@H]1CN([C@@H](C)CO)C(=O)c2cc(-c3cccnc3)cnc2O[C@H]1CN(C)C(=O)C1CCCCC1	0	1	-7	-6	nt
CCOc1ccc(-c2cc(CCCC(=O)N3CCN(c4ccc(OC)cc4)CC3)no2)cc1	nt	-3	-24	60*	-8%
CCN(CC)C(=O)CN1C(=O)C(=O)c2ccccc21	nt	4	-5	54*	-9%
CS(=O)(=O)N1CC2(C1)[C@H](c1ccccc1)[C@@H](CO)N2Cc1ccccn1	0	4	-3	1	nt
CC(C)NC(=O)Nc1ccc2c(c1)C(=O)N([C@@H](C)CO)C[C@@H](C)[C@@H](CN(C)C(=O)Nc1ccc(F)cc1)O2	0	0	-14	-6	nt
CC(C)CC#Cc1ccc2c(c1)O[C@@H](CN(C)C(=O)C1CCC1)[C@H](C)CN([C@@H](C)CO)S2(=O)=O	1	-19	1	30	nt
CNC[C@H]1Oc2ccc(NS(=O)(=O)c3ccccc3)cc2CC(=O)N([C@@H](C)CO)C[C@H]1C	-2	5	-11	nt	nt
C[C@@H]1CN([C@@H](C)CO)C(=O)Cc2cc(NC(=O)Cn3cnnn3)ccc2O[C@@H]1CN(C)Cc1ccc(Oc2ccccc2)cc1	-7	1	5	70*	-2%
COC(=O)C[C@@H]1CC[C@@H]2[C@H](COc3ccc(NC(=O)c4ccccc4)cc3C(=O)N2C)O1	0	1	1	58*	-6%
CO[C@H]1CN(C)C(=O)c2cc(NC(=O)NC(C)C)ccc2OC[C@H](C)N(Cc2ccc(-c3ccccn3)cc2)C[C@@H]1C	0	-1	47	51*	12%
COc1ccccc1CNC(=O)C[C@@H]1CC[C@H]2[C@@H](COC[C@H](O)CN2C(=O)Nc2ccc(C(F)(F)F)cc2)O1	0	-53	-7	70*	8%
CCC(=O)N1CCN(c2ccc(NC(=O)c3ccc([N+](=O)[O-])o3)cc2Cl)CC1	-3	-3	5	?	nt
O=[N+]([O-])c1cccnc1-n1cnc2ccccc21	-1	1	0	9	nt
Cc1ccc(C(=O)N/N=C/c2ccc(-c3cccc(Cl)c3)o2)cn1	1	-2	4	17	nt
